Data reported in ChEMBL document CHEMBL4689842, “EUbOPEN Chemogenomics Library wave 1” (2021).

System: U2OS
Assay: Multiplex assay against U2OS
Type: toxicity, cell-based
Details: human
Method in brief: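 Live cells were stained at seeding with Hoechst33342, BioTracker Green Microtubule Cytoskeleton Dye, MitoTracker Red and Annexin V Alexa Fluor 680, then imaged on a CQ1 microscope at 37°C and 5% CO2 after compound addition. CellPathfinder machine-learning gating split cells into Hoechst high-intensity objects or normal cells. Normal cells were split into healthy, pyknosed or fragmented nuclei, and pyknosed cells into mitotic or apoptotic. Tubulin, mitochondrial-mass and membrane-permeability phenotypes are per cents of healthy-nucleus cells.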

[1] = 12 h, 1 µM, compound concentration 1 uM, replicate 1
[2] = 12 h, 1 µM, compound concentration 1 uM, replicate 2
[3] = 12 h, 10 µM, compound concentration 10 uM, replicate 1
[4] = 12 h, 10 µM, compound concentration 10 uM, replicate 2
[5] = 24 h, 1 µM, compound concentration 1 uM, replicate 1
[6] = 24 h, 1 µM, compound concentration 1 uM, replicate 2
[7] = 24 h, 10 µM, compound concentration 10 uM, replicate 1
[8] = 24 h, 10 µM, compound concentration 10 uM, replicate 2
[9] = 48 h, 1 µM, compound concentration 1 uM, replicate 1
[10] = 48 h, 1 µM, compound concentration 1 uM, replicate 2
[11] = 48 h, 10 µM, compound concentration 10 uM, replicate 1
[12] = 48 h, 10 µM, compound concentration 10 uM, replicate 2

Cc1c(-c2ccc(O)cc2)n(Cc2ccc(OCCN3CCCCCC3)cc2)c2ccc(O)cc12 [BAZEDOXIFENE]
Population Apoptotic (%) [1]: 58%
Population Fragmented Nuclei (%) [1]: 22%
Population Healthy Nuclei (%) [1]: 67%
Population Hoechst High Intensity Objects (%) [1]: 15%
Population Membrane Permeable-Phenotype (%) [1]: 3%
Population Mitochondria Different-Phenotype (%) [1]: 13%
Population Mitotic Cells (%) [1]: 41%
Population Normal (%) [1]: 84%
Population Pyknosed Nuclei (%) [1]: 9%
Population Tubulin-Different-Phenotype (%) [1]: 20%
Total Cell Count [1]: 144
Population Apoptotic (%) [2]: 0%
Population Fragmented Nuclei (%) [2]: 13%
Population Healthy Nuclei (%) [2]: 81%
Population Hoechst High Intensity Objects (%) [2]: 10%
Population Membrane Permeable-Phenotype (%) [2]: 5%
Population Mitochondria Different-Phenotype (%) [2]: 20%
Population Mitotic Cells (%) [2]: 100%
Population Normal (%) [2]: 89%
Population Pyknosed Nuclei (%) [2]: 4%
Population Tubulin-Different-Phenotype (%) [2]: 17%
Total Cell Count [2]: 48
Population Apoptotic (%) [3]: 41%
Population Fragmented Nuclei (%) [3]: 24%
Population Healthy Nuclei (%) [3]: 43%
Population Hoechst High Intensity Objects (%) [3]: 4%
Population Membrane Permeable-Phenotype (%) [3]: 23%
Population Mitochondria Different-Phenotype (%) [3]: 97%
Population Mitotic Cells (%) [3]: 58%
Population Normal (%) [3]: 95%
Population Pyknosed Nuclei (%) [3]: 32%
Population Tubulin-Different-Phenotype (%) [3]: 98%
Total Cell Count [3]: 190
Population Apoptotic (%) [4]: 60%
Population Fragmented Nuclei (%) [4]: 7%
Population Healthy Nuclei (%) [4]: 56%
Population Hoechst High Intensity Objects (%) [4]: 2%
Population Membrane Permeable-Phenotype (%) [4]: 26%
Population Mitochondria Different-Phenotype (%) [4]: 100%
Population Mitotic Cells (%) [4]: 40%
Population Normal (%) [4]: 97%
Population Pyknosed Nuclei (%) [4]: 36%
Population Tubulin-Different-Phenotype (%) [4]: 100%
Total Cell Count [4]: 42
Population Apoptotic (%) [5]: 24%
Population Fragmented Nuclei (%) [5]: 15%
Population Healthy Nuclei (%) [5]: 66%
Population Hoechst High Intensity Objects (%) [5]: 11%
Population Membrane Permeable-Phenotype (%) [5]: 3%
Population Mitochondria Different-Phenotype (%) [5]: 9%
Population Mitotic Cells (%) [5]: 76%
Population Normal (%) [5]: 88%
Population Pyknosed Nuclei (%) [5]: 17%
Population Tubulin-Different-Phenotype (%) [5]: 11%
Total Cell Count [5]: 157
Population Apoptotic (%) [6]: 11%
Population Fragmented Nuclei (%) [6]: 8%
Population Healthy Nuclei (%) [6]: 75%
Population Hoechst High Intensity Objects (%) [6]: 3%
Population Membrane Permeable-Phenotype (%) [6]: 2%
Population Mitochondria Different-Phenotype (%) [6]: 6%
Population Mitotic Cells (%) [6]: 88%
Population Normal (%) [6]: 96%
Population Pyknosed Nuclei (%) [6]: 15%
Population Tubulin-Different-Phenotype (%) [6]: 15%
Total Cell Count [6]: 60
Population Apoptotic (%) [7]: 73%
Population Fragmented Nuclei (%) [7]: 32%
Population Healthy Nuclei (%) [7]: 26%
Population Hoechst High Intensity Objects (%) [7]: 4%
Population Membrane Permeable-Phenotype (%) [7]: 50%
Population Mitochondria Different-Phenotype (%) [7]: 100%
Population Mitotic Cells (%) [7]: 26%
Population Normal (%) [7]: 95%
Population Pyknosed Nuclei (%) [7]: 40%
Population Tubulin-Different-Phenotype (%) [7]: 98%
Total Cell Count [7]: 213
Population Apoptotic (%) [8]: 68%
Population Fragmented Nuclei (%) [8]: 22%
Population Healthy Nuclei (%) [8]: 30%
Population Hoechst High Intensity Objects (%) [8]: 20%
Population Membrane Permeable-Phenotype (%) [8]: 75%
Population Mitotic Cells (%) [8]: 31%
Population Normal (%) [8]: 80%
Population Pyknosed Nuclei (%) [8]: 47%
Population Tubulin-Different-Phenotype (%) [8]: 100%
Total Cell Count [8]: 50
Population Apoptotic (%) [9]: 53%
Population Fragmented Nuclei (%) [9]: 11%
Population Healthy Nuclei (%) [9]: 80%
Population Hoechst High Intensity Objects (%) [9]: 7%
Population Membrane Permeable-Phenotype (%) [9]: 2%
Population Mitochondria Different-Phenotype (%) [9]: 13%
Population Mitotic Cells (%) [9]: 46%
Population Normal (%) [9]: 92%
Population Pyknosed Nuclei (%) [9]: 8%
Population Tubulin-Different-Phenotype (%) [9]: 8%
Total Cell Count [9]: 197
Population Apoptotic (%) [10]: 36%
Population Fragmented Nuclei (%) [10]: 14%
Population Healthy Nuclei (%) [10]: 75%
Population Hoechst High Intensity Objects (%) [10]: 3%
Population Membrane Permeable-Phenotype (%) [10]: 8%
Population Mitochondria Different-Phenotype (%) [10]: 16%
Population Mitotic Cells (%) [10]: 63%
Population Normal (%) [10]: 96%
Population Pyknosed Nuclei (%) [10]: 11%
Population Tubulin-Different-Phenotype (%) [10]: 22%
Total Cell Count [10]: 104
Population Apoptotic (%) [11]: 95%
Population Fragmented Nuclei (%) [11]: 39%
Population Healthy Nuclei (%) [11]: 5%
Population Hoechst High Intensity Objects (%) [11]: 9%
Population Membrane Permeable-Phenotype (%) [11]: 77%
Population Mitotic Cells (%) [11]: 4%
Population Normal (%) [11]: 90%
Population Pyknosed Nuclei (%) [11]: 55%
Population Tubulin-Different-Phenotype (%) [11]: 88%
Total Cell Count [11]: 177
Population Apoptotic (%) [12]: 100%
Population Fragmented Nuclei (%) [12]: 13%
Population Healthy Nuclei (%) [12]: 48%
Population Hoechst High Intensity Objects (%) [12]: 32%
Population Membrane Permeable-Phenotype (%) [12]: 92%
Population Mitochondria Different-Phenotype (%) [12]: 100%
Population Mitotic Cells (%) [12]: 0%
Population Normal (%) [12]: 67%
Population Pyknosed Nuclei (%) [12]: 37%
Population Tubulin-Different-Phenotype (%) [12]: 100%
Total Cell Count [12]: 43
